Tests used:
HEL [1] = assay: Induction of apoptosis in HEL cells assessed as viable cells at 1 uM after 24 hrs by Annexin-V/propidium iodide staining-based flow cytometric analysis (reference value: 87.5%); assay type: functional, Homo sapiens; settings: Homo sapiens, HEL, 24 h; read-out: Activity
Jurkat = assay: Antiproliferative activity against human Jurkat cells assessed as reduction in cell viability after 48 hrs by MTT assay; assay type: functional, cell-based
K562 [2] = assay: Antiproliferative activity against human K562 cells assessed as reduction in cell viability after 48 hrs by MTT assay; assay type: functional, cell-based; settings: K562, 48 h
MOLT-4 = assay: Antiproliferative activity against human MOLT4 cells assessed as reduction in cell viability after 48 hrs by MTT assay; assay type: functional, cell-based; settings: MOLT-4, 48 h
Procedure, shortened: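 Cells kept in RPMI1640 with 10% FBS at 37 °C, 5% CO2. Seeded and grown for 12 h, then exposed to a range of compound concentrations for 48 h. 0.5% MTT added for 4 h, formazan dissolved in DMSO, absorbance read at 570 nm.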

[3] = biological target: Vascular endothelial growth factor receptor 3 (Homo sapiens) (UniProt P35916); assay: Inhibition of recombinant human FLT4 at 20 nM using Ulight-CAGAGAIETDKEYYTVKD as substrate measured after 90 mins by LANCE method relative to control
Vascular endothelial growth factor receptor 3 (Homo sapiens), sequence (P35916 whole entry): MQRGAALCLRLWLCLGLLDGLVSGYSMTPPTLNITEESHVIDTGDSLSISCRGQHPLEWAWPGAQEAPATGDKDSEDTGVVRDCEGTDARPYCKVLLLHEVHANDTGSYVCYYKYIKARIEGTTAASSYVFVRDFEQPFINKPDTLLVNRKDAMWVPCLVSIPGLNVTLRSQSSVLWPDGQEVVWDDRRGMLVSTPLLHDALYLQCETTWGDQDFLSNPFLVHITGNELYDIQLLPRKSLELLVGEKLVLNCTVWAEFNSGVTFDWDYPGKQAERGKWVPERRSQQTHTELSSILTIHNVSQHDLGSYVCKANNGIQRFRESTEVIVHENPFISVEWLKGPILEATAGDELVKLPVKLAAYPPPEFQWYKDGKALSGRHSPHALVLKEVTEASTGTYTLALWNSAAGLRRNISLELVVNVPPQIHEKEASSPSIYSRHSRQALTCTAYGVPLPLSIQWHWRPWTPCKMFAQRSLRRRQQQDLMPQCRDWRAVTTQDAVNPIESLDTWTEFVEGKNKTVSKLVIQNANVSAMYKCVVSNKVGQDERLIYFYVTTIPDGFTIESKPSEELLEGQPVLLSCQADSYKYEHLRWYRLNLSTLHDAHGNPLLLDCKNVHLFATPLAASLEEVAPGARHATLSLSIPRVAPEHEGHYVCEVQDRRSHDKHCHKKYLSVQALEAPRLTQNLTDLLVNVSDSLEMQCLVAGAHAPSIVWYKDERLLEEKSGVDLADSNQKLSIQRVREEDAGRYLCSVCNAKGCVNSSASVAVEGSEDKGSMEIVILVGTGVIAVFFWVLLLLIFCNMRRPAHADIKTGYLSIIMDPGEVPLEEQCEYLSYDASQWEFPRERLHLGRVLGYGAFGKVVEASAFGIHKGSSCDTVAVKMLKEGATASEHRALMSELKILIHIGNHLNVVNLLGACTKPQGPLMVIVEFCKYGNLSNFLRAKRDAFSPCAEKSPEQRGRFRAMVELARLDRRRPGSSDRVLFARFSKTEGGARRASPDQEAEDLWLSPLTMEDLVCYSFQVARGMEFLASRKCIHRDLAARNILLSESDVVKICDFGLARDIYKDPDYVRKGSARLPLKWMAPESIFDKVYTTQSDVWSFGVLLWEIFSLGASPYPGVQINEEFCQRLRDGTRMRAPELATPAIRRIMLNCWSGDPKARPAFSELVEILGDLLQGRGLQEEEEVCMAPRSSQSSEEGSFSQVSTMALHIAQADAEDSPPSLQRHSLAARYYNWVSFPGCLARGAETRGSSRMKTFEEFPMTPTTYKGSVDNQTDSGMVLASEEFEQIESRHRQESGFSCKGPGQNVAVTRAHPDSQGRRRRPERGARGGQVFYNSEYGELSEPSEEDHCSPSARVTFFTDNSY
Procedure, shortened: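 Part of an 85-kinase selectivity panel run by a contract lab. The test compound was screened at 20 nM and 200 nM against human recombinant kinases. Activity was quantified as phosphorylation of a ULight-labelled peptide substrate, read by LANCE detection. Percent inhibition was taken relative to control. The method is the same one used for JAKs.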

K562 [4] = assay: Induction of apoptosis in human K562 cells assessed as early apoptotic cells at 1 uM after 24 hrs by Annexin-V/propidium iodide staining-based flow cytometric analysis (reference value: 7.55%); assay type: functional
K562 [5] = assay: Induction of apoptosis in human K562 cells assessed as necrotic apoptotic cells at 1 uM after 24 hrs by Annexin-V/propidium iodide staining-based flow cytometric analysis (reference value: 0.827%); assay type: functional
Histone deacetylase 2 = Histone deacetylase 2 (Homo sapiens, UniProt Q92769); assay: Inhibition of HDAC2 (unknown origin) using Boc-Lys(acetyl)-AMC as substrate preincubated for 5 mins followed by substrate addition and measured after 30 mins by fluorescence assay
Histone deacetylase 2, sequence (Q92769 whole entry): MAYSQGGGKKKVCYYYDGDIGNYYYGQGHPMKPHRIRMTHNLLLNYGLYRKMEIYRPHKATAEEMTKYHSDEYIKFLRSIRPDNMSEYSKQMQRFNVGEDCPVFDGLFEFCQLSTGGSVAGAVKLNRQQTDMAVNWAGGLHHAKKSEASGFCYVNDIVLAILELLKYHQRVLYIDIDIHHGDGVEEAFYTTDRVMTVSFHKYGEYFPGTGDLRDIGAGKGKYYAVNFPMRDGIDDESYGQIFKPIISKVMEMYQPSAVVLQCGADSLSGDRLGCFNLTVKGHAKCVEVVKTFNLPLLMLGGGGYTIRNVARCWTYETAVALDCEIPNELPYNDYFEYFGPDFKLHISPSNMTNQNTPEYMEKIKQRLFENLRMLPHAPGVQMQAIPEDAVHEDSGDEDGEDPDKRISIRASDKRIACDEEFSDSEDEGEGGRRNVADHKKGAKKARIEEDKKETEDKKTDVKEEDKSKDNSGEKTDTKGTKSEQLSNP

K562 [6] = assay: Induction of apoptosis in human K562 cells assessed as late apoptotic cells at 1 uM after 24 hrs by Annexin-V/propidium iodide staining-based flow cytometric analysis (reference value: 5.87%); assay type: functional
HEL [7] = assay: Induction of apoptosis in HEL cells assessed as late apoptotic cells at 1 uM after 24 hrs by Annexin-V/propidium iodide staining-based flow cytometric analysis (reference value: 0.023%); assay type: functional, Homo sapiens
Histone deacetylase 8 = biological target: T1, Histone deacetylase 8 (Homo sapiens, UniProt Q9BY41); assay: Inhibition of HDAC8 (unknown origin) using Boc-Lys(trifluoroacetyl)-AMC as substrate preincubated for 5 mins followed by substrate addition and measured after 30 mins by fluorescence assay
T1 sequence (Q9BY41 whole entry): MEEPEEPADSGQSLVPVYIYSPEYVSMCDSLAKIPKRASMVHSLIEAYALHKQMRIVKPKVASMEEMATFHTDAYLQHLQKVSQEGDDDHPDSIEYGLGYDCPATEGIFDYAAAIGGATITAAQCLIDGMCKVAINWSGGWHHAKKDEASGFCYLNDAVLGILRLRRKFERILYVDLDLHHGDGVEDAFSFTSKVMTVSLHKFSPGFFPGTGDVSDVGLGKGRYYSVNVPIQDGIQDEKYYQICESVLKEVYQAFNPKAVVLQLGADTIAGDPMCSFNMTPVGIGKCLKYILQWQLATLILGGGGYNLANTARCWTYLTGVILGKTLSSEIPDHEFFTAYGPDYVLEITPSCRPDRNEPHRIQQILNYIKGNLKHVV

[8] = MRT (0 to t) in CD1(ICR) mouse at 1 mg/kg, ip by LC-MS/MS analysis; assay type: ADME, organism-based; settings: in vivo
[9] = biological target: T2, Tyrosine-protein kinase JAK3 (Homo sapiens, UniProt P52333); assay: Inhibition of recombinant human JAK3 using Ulight-CAGAGAIETDKEYYTVKD as substrate measured after 60 mins by LANCE assay
T2 sequence (P52333 whole entry): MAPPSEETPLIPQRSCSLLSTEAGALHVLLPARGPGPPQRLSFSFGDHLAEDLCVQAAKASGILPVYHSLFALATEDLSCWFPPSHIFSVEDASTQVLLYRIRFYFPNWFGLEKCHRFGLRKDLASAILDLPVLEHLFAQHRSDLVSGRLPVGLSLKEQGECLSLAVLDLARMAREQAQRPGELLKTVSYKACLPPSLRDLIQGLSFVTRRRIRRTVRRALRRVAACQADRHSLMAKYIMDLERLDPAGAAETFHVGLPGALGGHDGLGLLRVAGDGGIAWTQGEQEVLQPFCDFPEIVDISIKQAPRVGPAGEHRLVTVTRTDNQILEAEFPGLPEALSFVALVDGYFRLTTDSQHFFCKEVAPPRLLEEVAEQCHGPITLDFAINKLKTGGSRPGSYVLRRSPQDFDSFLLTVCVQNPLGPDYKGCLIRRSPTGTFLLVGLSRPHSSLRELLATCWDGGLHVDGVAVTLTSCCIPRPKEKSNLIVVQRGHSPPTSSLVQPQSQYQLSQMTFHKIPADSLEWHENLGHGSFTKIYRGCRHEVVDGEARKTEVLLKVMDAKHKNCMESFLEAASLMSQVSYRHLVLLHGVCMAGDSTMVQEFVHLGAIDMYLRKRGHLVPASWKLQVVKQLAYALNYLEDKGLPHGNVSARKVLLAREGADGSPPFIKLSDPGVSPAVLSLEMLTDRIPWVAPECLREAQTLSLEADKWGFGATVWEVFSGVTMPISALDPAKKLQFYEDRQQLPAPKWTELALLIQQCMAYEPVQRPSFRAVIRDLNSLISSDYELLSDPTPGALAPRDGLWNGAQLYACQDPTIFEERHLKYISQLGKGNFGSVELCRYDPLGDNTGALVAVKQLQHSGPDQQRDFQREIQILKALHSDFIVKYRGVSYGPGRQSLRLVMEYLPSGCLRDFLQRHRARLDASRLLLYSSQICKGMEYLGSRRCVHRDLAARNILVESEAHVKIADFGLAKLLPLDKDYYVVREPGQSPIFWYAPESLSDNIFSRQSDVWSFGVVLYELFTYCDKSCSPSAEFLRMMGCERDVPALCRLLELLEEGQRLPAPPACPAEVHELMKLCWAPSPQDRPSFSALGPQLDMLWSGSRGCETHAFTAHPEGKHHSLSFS

[10] = MRT (0 to t) in CD1(ICR) mouse at 1 mg/kg, iv by LC-MS/MS analysis; assay type: ADME, organism-based; settings: in vivo
HEL [11] = assay: Induction of apoptosis in HEL cells assessed as necrotic apoptotic cells at 1 uM after 24 hrs by Annexin-V/propidium iodide staining-based flow cytometric analysis (reference value: 0.011%); assay type: functional, Homo sapiens

SMILES	viability at 1 µM (HEL [1])	IC50 (Jurkat)	IC50 (K562 [2])	IC50 (MOLT-4)	inhibition [3]	Activity (K562 [4])	Activity (K562 [5])	IC50 (Histone deacetylase 2)	Activity (K562 [6])	Activity (HEL [7])	IC50 (Histone deacetylase 8)	MRT last [8]	IC50 [9]	MRT last [10]	Activity (HEL [11])
O=C(CCCCCn1cc(Nc2ncc(Cl)c(Nc3ccc(Cl)cc3)n2)cn1)NO	4.31%	60 nM	490 nM	80 nM	38%	34.4%	1.07%	120 nM	46.9%	60%	2470 nM	21.6 min	7.4 nM	16.2 min	7.97%
O=C(CCCCCCn1cc(Nc2ncc(Cl)c(Nc3cccc(Cl)c3)n2)cn1)NO	5.97%	100 nM	380 nM	130 nM	–	15.3%	1.14%	130 nM	30%	68.7%	840 nM	–	3.3 nM	–	2.58%

From ChEMBL document CHEMBL4346670, “Discovery of Novel Janus Kinase (JAK) and Histone Deacetylase (HDAC) Dual Inhibitors for the Treatment of Hematological Malignancies” (J Med Chem, 2019)
